From ChEMBL document CHEMBL1132966, “Conformationally constrained analogues of diacylglycerol (DAG). 16. How much structural complexity is necessary for recognition and high binding affinity to protein kinase C?” (J Med Chem, 2000) come the findings set out here.

As usually defined, the Ki is a dissociation constant, usually derived from enzyme kinetics or from competition with a known ligand. A word on the GI50: it is the concentration that inhibits growth by half. High values mean lower sensitivity of the cells, low ones greater sensitivity of the cells.

The target of test [1] is T1, Protein kinase C alpha type (Homo sapiens, UniProt P17252). Description: Binding Affinity against protein kinase C alpha.
Test [2] concerns the target T1, Protein kinase C alpha type.
Test [3] relates to C3H 10T1/2. Briefly: Tested for inhibition of EGF(epidermal growth factor) to C3H10T1/2 cells. Format: functional. The conditions noted are these: Mus musculus, read-out: ED50 (the source's name). In short, it runs like this:
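C3H10T1/2 cells were plated at 2.5×10^5/well in MEM with 10% FBS and grown 2 days at 37 °C, 5% CO2. Cells were pretreated 60 min at 37 °C with ligand in MEM/BSA/25 mM BES pH 7.2 (DMSO <0.1% final). Cells were lysed in NaOH and bound counts measured. Background was taken with 1 μg/well unlabeled EGF. Six concentrations were run in triplicate, and ID50 is the mean of three experiments.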

For test [4], the species on record is Homo sapiens. Description: Tested for growth inhibition against Breast Hs 578.T. Type of test: functional. In short, it runs like this: (§1)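 GI50 is interpolated from the NCI cell-panel screen. It is the concentration (M) at which percentage growth is inhibited by 50% in the named line.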
In test [5] the test system is Panel NCI-60 (60 carcinoma cell lines). Description: Tested for growth inhibition against MG-MID(full panel of cells). The settings on record: Homo sapiens. Type of test: functional. Summed up: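 MG-MID is the calculated mean of the GI50 concentrations (M) across the entire NCI cell panel. Each GI50 is the interpolated concentration (M) giving 50% growth inhibition.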

Test [6] deals with COLO 205. Briefly: Tested for growth inhibition against COLO 205 cells. Format: functional. The settings on record: Homo sapiens. Summed up: as §1
In test [7] the test system is K562. Description: Tested for growth inhibition against Leukemia K-562 cells. The settings on record: Homo sapiens. Format: functional. In short, it runs like this: as §1

Structures are written as SMILES.

In test [1], `CC(=O)OCC1(CO)C/C(=C\C=C(C(C)C)C(C)C)C(=O)O1` (centres undefined) returned a Ki of 409 nM.
Turning to `CCCCCC(=O)OCC1(CO)C/C(=C\C=C(C(C)C)C(C)C)C(=O)O1` (centres undefined), the Ki in test [1] is 8.4 nM.
The same measure, in the same setting: for `CC(=O)OCC1(CO)C/C(=C\CC(C(C)C)C(C)C)C(=O)O1` (centres undefined) the value was 359 nM.
The compound `CCCCCCOC(=O)/C=C/[C@]1(CO)C/C(=C/CC(C(C)C)C(C)C)C(=O)O1` gave a Ki in test [1] of 3.5 nM. This compound also displayed an ED50 in test [2] of 950 nM. Further, in test [3], the EC50 worked out at 140 nM.
`CCCCCCCCCC(=O)OCC1(CO)C/C(=C/CC(C(C)C)C(C)C)C(=O)O1` (centres undefined): the 50% growth inhibitory concentration (GI50) worked out at 27000 nM in test [4], 44000 nM in test [5], 18000 nM in test [6] and 9200 nM in test [7]. The same compound registered a Ki in test [1] of 2.3 nM. In test [2], the ED50 is 660 nM. For the same compound, in test [3], the EC50 was determined as 1170 nM.
`CCCCCCCC/C=C\CCCCCCC/C=C1/C[C@](/C=C/C(=O)OC)(CO)OC1=O` returned a Ki in test [1] of 11 nM. Further, the ED50 in test [2] was determined as 1070 nM. The EC50 in test [3] amounted to 330 nM.
`C/C=C1\CC(CO)(COC(=O)CC(C(C)C)C(C)C)OC1=O` (centres undefined) came in with a Ki in test [1] of 138 nM.
In test [1], `C/C=C1/CC(CO)(COC(=O)CC(C(C)C)C(C)C)OC1=O` (centres undefined) showed a Ki of 164 nM.
`CCC/C=C1/CC(CO)(COC(=O)CC(C(C)C)C(C)C)OC1=O` (centres undefined) yielded a Ki in test [1] of 24 nM.
`CC(=O)OCC1(CO)C/C(=C/CC(C(C)C)C(C)C)C(=O)O1` (centres undefined): the affinity in test [1] corresponds to a Ki of 123 nM.
For the compound `CCCC(=O)OCC1(CO)C/C(=C\C=C(C(C)C)C(C)C)C(=O)O1` (centres undefined), the Ki in test [1] worked out at 51 nM.
Consider `CCCC(=O)O[C@@H]1[C@@H](C)[C@@]2(O)[C@@H](C=C(CO)C[C@]3(O)C(=O)C(C)=C[C@@H]23)[C@@H]2C(C)(C)[C@]12OC(=O)CCC`, for which the EC50 in test [3] came out at 20 nM.
As to `CCCCCCCCCC(=O)OCC1(CO)C/C(=C\CC(C(C)C)C(C)C)C(=O)O1` (centres undefined), the Ki in test [1] was determined as 6.6 nM.
In the case of `CCCCCCCC(=O)OC[C@]1(CO)C/C(=C/CC(C(C)C)C(C)C)C(=O)O1`, the affinity in test [1], expressed as Ki, was 3.5 nM.
For the compound `CCCC(=O)OCC1(CO)C/C(=C\CC(C(C)C)C(C)C)C(=O)O1` (centres undefined), in test [1], the Ki turned out to be 54 nM.
Regarding `CCCCCCCCC/C=C1/CC(CO)(COC(=O)CC(C(C)C)C(C)C)OC1=O` (centres undefined), the GI50 in test [4] stood at 58 nM; in test [5], 4700 nM; in test [6] it was 71 nM; in test [7], 140 nM. Also, in test [1], the Ki worked out at 13 nM. In test [2], this compound registered an ED50 of 430 nM. Further, in test [3], the EC50 came out at 370 nM.
Turning to `CCCCCC(=O)OCC1(CO)C/C(=C/C=C(C(C)C)C(C)C)C(=O)O1` (centres undefined), the Ki in test [1] was 12 nM.
In test [1], `CCCCC/C=C1/CC(CO)(COC(=O)CC(C(C)C)C(C)C)OC1=O` (centres undefined) showed a Ki of 7.3 nM. For the same compound, the ED50 in test [2] came to 340 nM. In addition, the EC50 in test [3] came to 130 nM.
Consider `CCCCCCOC(=O)/C=C/[C@]1(CO)C/C(=C\CC(C(C)C)C(C)C)C(=O)O1`, for which the Ki in test [1] is 29.5 nM.
For `CCCC(=O)OCC1(CO)C/C(=C/C=C(C(C)C)C(C)C)C(=O)O1` (centres undefined), the Ki in test [1] was found to be 68 nM.
The compound `CCCCCCCCC/C=C1\CC(CO)(COC(=O)CC(C(C)C)C(C)C)OC1=O` (centres undefined) registered a Ki in test [1] of 9.5 nM.
Regarding `CCCCCCCC(=O)OC[C@]1(CO)C/C(=C\CC(C(C)C)C(C)C)C(=O)O1`, in test [1], the Ki was 5.9 nM.
The same measure, in the same setting: next, `CCCCCC(=O)OCC1(CO)C/C(=C\CC(C(C)C)C(C)C)C(=O)O1` (centres undefined): 11 nM.
Take `CCCC(=O)OCC1(CO)C/C(=C/CC(C(C)C)C(C)C)C(=O)O1` (centres undefined): in test [1], affinity was put at a Ki of 19 nM. Further, in test [2], the ED50 stood at 1950 nM. The EC50 in test [3] stood at 820 nM.
As to `CC(C)C(C/C=C1/CC(CO)(COC(=O)CC(C(C)C)C(C)C)OC1=O)C(C)C` (centres undefined), the GI50 in test [4] turned out to be 26 nM; in test [5] it was 3200 nM; in test [6], 25 nM; in test [7], 21 nM. The ED50 in test [2] stood at 550 nM. Further, the EC50 in test [3] came to 170 nM.
In test [1], `CC(=O)OCC1(CO)C/C(=C/C=C(C(C)C)C(C)C)C(=O)O1` (centres undefined) registered a Ki of 390 nM.
Turning to `CCC/C=C1\CC(CO)(COC(=O)CC(C(C)C)C(C)C)OC1=O` (centres undefined), the Ki in test [1] amounted to 28 nM.
`CCCCCC(=O)OCC1(CO)C/C(=C/CC(C(C)C)C(C)C)C(=O)O1` (centres undefined): the Ki in test [1] was found to be 5.9 nM. In test [2], this compound had an ED50 of 2330 nM. For the same compound, the EC50 in test [3] is 2220 nM.
`CC(C)C(C/C=C1\CC(CO)(COC(=O)CC(C(C)C)C(C)C)OC1=O)C(C)C` (centres undefined): the results for the GI50 in test [4], in test [6] and in test [7] were 12000 nM, 1600 nM and 1500 nM, respectively. Also, in test [2], the ED50 is 680 nM. The EC50 in test [3] turned out to be 140 nM.
For the compound `CCCCC/C=C1\CC(CO)(COC(=O)CC(C(C)C)C(C)C)OC1=O` (centres undefined), the Ki in test [1] stood at 5.5 nM.
Consider `CC(=O)O[C@@]12C[C@@H](C)[C@@]3(O)[C@@H](C=C(CO)C[C@]4(O)C(=O)C(C)=C[C@@H]34)[C@@H]1C2(C)C` [PROSTRATIN], for which the results for the GI50 in test [4], in test [5] and in test [6] were 790 nM, 7000 nM and 1900 nM, respectively.
